The text below walks through data of ChEMBL document CHEMBL1152942, “Chemistry of renieramycins. Part 8: synthesis and cytotoxicity evaluation of renieramycin M-jorunnamycin A analogues” (Bioorg Med Chem, 2009).

Common to all, as to assay type: functional, cell-based
For assay [1], the system named is HCT-116. Briefly: Cytotoxicity against human HCT116 cells after 3 days by MTT assay. A digest of the protocol: (§1)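 HCT116 colon carcinoma cells were seeded at 1500 cells/well 24 h before treatment. They were exposed to threefold serial dilutions from 100 nM to 0.41 nM, with under 1% DMSO final (20 mM DMSO stocks), for 3 days. Growth was read by MTT absorbance at 540 nm. IC50 was taken as 50% growth inhibition relative to untreated controls, in triplicate.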

A further assay deals with MDA-MB-435. Briefly: Cytotoxicity against human MDA-MB-435 cells after 3 days by MTT assay.
A further assay relates to QG-56. Briefly: Cytotoxicity against human QG56 cells at 1.4 to 100 nM after 3 days by MTT assay.
Assay [2] deals with HCT-116. Briefly: Cytotoxicity against human HCT116 cells at 1.4 to 100 nM after 3 days by MTT assay. The gist of the method:
as §1

Active and inactive are the calls of the source. No cut-off for these calls is given here.

In the case of `COC1=C(C)C(=O)C2=C(C1=O)[C@@H]1[C@@H]3CC4=C(C(=O)C(OC)=C(C)C4=O)[C@H](COC(=O)C4CC=CC4)N3[C@@H](C#N)[C@H](C2)N1C`, the IC50 in the assay on HCT-116 [1] (Homo sapiens, HCT-116, 72 h) is 0.033 µM; with MDA-MB-435 (Homo sapiens, MDA-MB-435, 72 h), 0.013 µM.
Consider `COC1=C(C)C(=O)C2=C(C1=O)[C@@H]1[C@@H]3CC4=C(C(=O)C(OC)=C(C)C4=O)[C@H](COC(=O)c4cnc5ccccc5c4)N3[C@@H](C#N)[C@H](C2)N1C`, for which the IC50 in the assay on HCT-116 [1] (Homo sapiens, HCT-116, 72 h) is 0.01 µM; with MDA-MB-435 (Homo sapiens, MDA-MB-435, 72 h), 0.0038 µM.
Turning to `COC1=C(C)C(=O)C2=C(C1=O)[C@@H]1[C@@H]3CC4=C(C(=O)C(OC)=C(C)C4=O)[C@H](COC(=O)c4ccnc5ccccc45)N3[C@@H](C#N)[C@H](C2)N1C`, the IC50 in the assay with HCT-116 [1] (Homo sapiens, HCT-116, 72 h) amounted to 0.01 µM; in the assay on MDA-MB-435 (Homo sapiens, MDA-MB-435, 72 h) it was 0.0041 µM.
In the same order, the values of `CCCCCC(=O)OC[C@H]1C2=C(C[C@H]3[C@H]4C5=C(C[C@@H]([C@H](C#N)N13)N4C)C(=O)C(C)=C(OC)C5=O)C(=O)C(C)=C(OC)C2=O` are 0.1 µM and 0.04 µM.
For `COC1=C(C)C(=O)C2=C(C1=O)[C@@H]1[C@@H]3CC4=C(C(=O)C(OC)=C(C)C4=O)[C@H](COC(=O)c4cccnc4)N3[C@@H](C#N)[C@H](C2)N1C`, the IC50 in the assay on HCT-116 [1] (Homo sapiens, HCT-116, 72 h) was determined as 0.0079 µM; in the assay on MDA-MB-435 (Homo sapiens, MDA-MB-435, 72 h), 0.0035 µM.
With `COC1=C(C)C(=O)C2=C(C1=O)[C@@H]1[C@@H]3CC4=C(C(=O)C(OC)=C(C)C4=O)[C@H](COC(=O)c4ccncc4)N3[C@@H](C#N)[C@H](C2)N1C`, the IC50 stood at 0.01 µM in the assay with HCT-116 [1] (Homo sapiens, HCT-116, 72 h) and 0.0044 µM with MDA-MB-435 (Homo sapiens, MDA-MB-435, 72 h).
For the compound `CCC(C)C(=O)OC[C@H]1C2=C(C[C@H]3[C@H]4C5=C(C[C@@H]([C@H](C#N)N13)N4C)C(=O)C(C)=C(OC)C5=O)C(=O)C(C)=C(OC)C2=O` (mixture of isomers), the IC50 in the assay with HCT-116 [1] (Homo sapiens, HCT-116, 72 h) amounted to 0.033 µM; in the assay with MDA-MB-435 (Homo sapiens, MDA-MB-435, 72 h), 0.012 µM.
For the compound `COC1=C(C)C(=O)C2=C(C1=O)[C@@H]1[C@@H]3CC4=C(C(=O)C(OC)=C(C)C4=O)[C@H](COC(=O)C(C)C)N3[C@@H](C#N)[C@H](C2)N1C`, the IC50 in the assay with HCT-116 [1] (Homo sapiens, HCT-116, 72 h) stood at 0.022 µM; in the assay with MDA-MB-435 (Homo sapiens, MDA-MB-435, 72 h), 0.01 µM.
As to `COC1=C(C)C(=O)C2=C(C1=O)[C@@H]1[C@@H]3CC4=C(C(=O)C(OC)=C(C)C4=O)[C@H](COC(C)=O)N3[C@@H](C#N)[C@H](C2)N1C` [CYANOJORUMYCIN], the IC50 was found to be 0.0032 µM with HCT-116 [1] (Homo sapiens, HCT-116, 72 h) and 0.0014 µM in the assay on MDA-MB-435 (Homo sapiens, MDA-MB-435, 72 h).
For `COC1=C(C)C(=O)C2=C(C1=O)[C@@H]1[C@@H]3CC4=C(C(=O)C(OC)=C(C)C4=O)[C@H](COC(=O)c4ccccc4OC)N3[C@@H](C#N)[C@H](C2)N1C`, the IC50 with HCT-116 [1] (Homo sapiens, HCT-116, 72 h) was 0.034 µM; in the assay with MDA-MB-435 (Homo sapiens, MDA-MB-435, 72 h) it was 0.011 µM.
On to `COC1=C(C)C(=O)C2=C(C1=O)[C@@H]1[C@@H]3CC4=C(C(=O)C(OC)=C(C)C4=O)[C@H](COC(=O)C4=CCCCC4)N3[C@@H](C#N)[C@H](C2)N1C`, for which the 50% inhibitory concentration (IC50) in the assay with HCT-116 [1] (Homo sapiens, HCT-116, 72 h) was found to be 0.049 µM; in the assay on MDA-MB-435 (Homo sapiens, MDA-MB-435, 72 h), 0.029 µM.
Take `COC1=C(C)C(=O)C2=C(C1=O)[C@@H]1[C@@H]3CC4=C(C(=O)C(OC)=C(C)C4=O)[C@H](COC=O)N3[C@@H](C#N)[C@H](C2)N1C`: the half-maximal inhibitory concentration (IC50) in the assay with HCT-116 [1] (Homo sapiens, HCT-116, 72 h) was 0.038 µM; in the assay on MDA-MB-435 (Homo sapiens, MDA-MB-435, 72 h), 0.038 µM.
Turning to `COC1=C(C)C(=O)C2=C(C1=O)[C@@H]1[C@@H]3CC4=C(C(=O)C(OC)=C(C)C4=O)[C@H](CO)N3[C@@H](C#N)[C@H](C2)N1C` [JOURNNAMYCIN A], the half-inhibitory concentration (IC50) came out at 0.13 µM in the assay with HCT-116 [1] (Homo sapiens, HCT-116, 72 h) and 0.29 µM with MDA-MB-435 (Homo sapiens, MDA-MB-435, 72 h). Further, the result in the assay with QG-56 was Active.
Turning to `CC=C(C)C(=O)OC[C@H]1C2=C(C[C@H]3[C@H]4C5=C(C[C@@H]([C@H](C#N)N13)N4C)C(=O)C(C)=C(OC)C5=O)C(=O)C(C)=C(OC)C2=O` [RENIERAMYCIN M], the half-inhibitory concentration (IC50) with HCT-116 [1] (hct-116) worked out at 0.034 µM; in the assay on MDA-MB-435 (mda-mb-435) it was 0.011 µM.
In the case of `C/C=C(/C)C(=O)OC[C@H]1C2=C(C[C@H]3[C@H]4C5=C(C[C@@H]([C@H](C#N)N13)N4C)C(=O)C(C)=C(OC)C5=O)C(=O)C(C)=C(OC)C2=O` [RENIERAMYCIN M], the IC50 in the assay with HCT-116 [1] (hct-116) came out at 0.0094 µM; in the assay with MDA-MB-435 (mda-mb-435) it was 0.0038 µM.
Consider `COC1=C(C)C(=O)C2=C(C1=O)[C@@H]1[C@@H]3CC4=C(C(=O)C(OC)=C(C)C4=O)[C@H](COC(=O)c4ccccn4)N3[C@@H](C#N)[C@H](C2)N1C`, for which the IC50 in the assay on HCT-116 [1] (Homo sapiens, HCT-116, 72 h) worked out at 0.0033 µM; in the assay with MDA-MB-435 (Homo sapiens, MDA-MB-435, 72 h), 0.0014 µM.
Turning to `COC1=C(C)C(=O)C2=C(C1=O)[C@@H]1[C@@H]3CC4=C(C(=O)C(OC)=C(C)C4=O)[C@H](COC(=O)CCCl)N3[C@@H](C#N)[C@H](C2)N1C`, the IC50 in the assay with HCT-116 [1] (Homo sapiens, HCT-116, 72 h) worked out at 0.016 µM; in the assay with MDA-MB-435 (Homo sapiens, MDA-MB-435, 72 h), 0.012 µM.
Consider `COC1=C(C)C(=O)C2=C(C1=O)[C@@H]1[C@@H]3CC4=C(C(=O)C(OC)=C(C)C4=O)[C@H](COC(=O)C4CCCC4)N3[C@@H](C#N)[C@H](C2)N1C`, for which the IC50 with HCT-116 [1] (Homo sapiens, HCT-116, 72 h) was 0.093 µM; in the assay with MDA-MB-435 (Homo sapiens, MDA-MB-435, 72 h), 0.03 µM.
For `COC1=C(C)C(=O)C2=C(C1=O)[C@@H]1[C@@H]3CC4=C(C(=O)C(OC)=C(C)C4=O)[C@H](COC(=O)C4=CCCC4)N3[C@@H](C#N)[C@H](C2)N1C`, the IC50 in the assay with HCT-116 [1] (Homo sapiens, HCT-116, 72 h) stood at 0.033 µM; in the assay with MDA-MB-435 (Homo sapiens, MDA-MB-435, 72 h) it was 0.013 µM.
On to `CCCC(=O)OC[C@H]1C2=C(C[C@H]3[C@H]4C5=C(C[C@@H]([C@H](C#N)N13)N4C)C(=O)C(C)=C(OC)C5=O)C(=O)C(C)=C(OC)C2=O`, for which the IC50 came out at 0.034 µM with HCT-116 [1] (Homo sapiens, HCT-116, 72 h) and 0.012 µM in the assay with MDA-MB-435 (Homo sapiens, MDA-MB-435, 72 h).
On to `COC1=C(C)C(=O)C2=C(C1=O)[C@@H]1[C@@H]3CC4=C(C(=O)C(OC)=C(C)C4=O)[C@H](COC(=O)c4ccc(OC)cc4)N3[C@@H](C#N)[C@H](C2)N1C`, for which the IC50 is 0.026 µM in the assay with HCT-116 [1] (Homo sapiens, HCT-116, 72 h) and 0.0089 µM with MDA-MB-435 (Homo sapiens, MDA-MB-435, 72 h).
Consider `COC1=C(C)C(=O)C2=C(C1=O)[C@@H]1[C@@H]3CC4=C(C(=O)C(OC)=C(C)C4=O)[C@H](COC(C)=O)N3[C@@H](O)[C@H](C2)N1C`, for which the outcome with QG-56 and in the assay on HCT-116 [2] was Active.
In the case of `COC1=C(C)C(=O)C2=C(C1=O)[C@@H]1[C@@H]3CC4=C(C(=O)C(OC)=C(C)C4=O)[C@H](COC(=O)c4ccc([N+](=O)[O-])cc4)N3[C@@H](C#N)[C@H](C2)N1C`, the IC50 is 0.026 µM in the assay on HCT-116 [1] (Homo sapiens, HCT-116, 72 h) and 0.0094 µM with MDA-MB-435 (Homo sapiens, MDA-MB-435, 72 h).
With `CCC(=O)OC[C@H]1C2=C(C[C@H]3[C@H]4C5=C(C[C@@H]([C@H](C#N)N13)N4C)C(=O)C(C)=C(OC)C5=O)C(=O)C(C)=C(OC)C2=O` [JORUNNAMYCIN C], the IC50 in the assay on HCT-116 [1] (Homo sapiens, HCT-116, 72 h) was 0.011 µM; in the assay with MDA-MB-435 (Homo sapiens, MDA-MB-435, 72 h) it was 0.0042 µM. For the same compound, the result in the assay on QG-56 was Active.
`COC1=C(C)C(=O)C2=C(C1=O)[C@@H]1[C@@H]3CC4=C(C(=O)C(OC)=C(C)C4=O)[C@H](COC(=O)C4CC=CCC4)N3[C@@H](C#N)[C@H](C2)N1C` (mixture of isomers): the IC50 is 0.043 µM with HCT-116 [1] (Homo sapiens, HCT-116, 72 h) and 0.027 µM with MDA-MB-435 (Homo sapiens, MDA-MB-435, 72 h).
In the same order, the values of `COC1=C(C)C(=O)C2=C(C1=O)[C@@H]1[C@@H]3CC4=C(C(=O)C(OC)=C(C)C4=O)[C@H](COC(=O)c4ccc5ccccc5n4)N3[C@@H](C#N)[C@H](C2)N1C` are 0.011 µM and 0.0042 µM.
For `COC1=C(C)C(=O)C2=C(C1=O)[C@@H]1[C@@H]3CC4=C(C(=O)C(OC)=C(C)C4=O)[C@H](COC(=O)C=C(C)C)N3[C@@H](C#N)[C@H](C2)N1C` the same measures were 0.027 µM and 0.011 µM.
`COC1=C(C)C(=O)C2=C(C1=O)[C@@H]1[C@@H]3CC4=C(C(=O)C(OC)=C(C)C4=O)[C@H](COC(=O)c4ccc(Br)cc4)N3[C@@H](C#N)[C@H](C2)N1C`: the IC50 in the assay on HCT-116 [1] (Homo sapiens, HCT-116, 72 h) amounted to 0.038 µM; with MDA-MB-435 (Homo sapiens, MDA-MB-435, 72 h), 0.013 µM.
In the same order, the values of `COC1=C(C)C(=O)C2=C(C1=O)[C@@H]1[C@@H]3CC4=C(C(=O)C(OC)=C(C)C4=O)[C@H](COC(=O)c4ccccc4)N3[C@@H](C#N)[C@H](C2)N1C` are 0.025 µM and 0.0086 µM.
